The list is not random: actives were taken first. Their share in the collection is about 3.1%.
UHRF1 MBD2 ctr – UHRF1 methyl-DNA binding inhibition; UHRF1 binding to methylated oligo, TR-FRET; inhibition, % at 4.4 µM; 370,000 tested, 0.75% active; in the data active = inhibition above about 21%;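 also: UHRF1 SRA domain binding a hemimethylated CpG hairpin DNA probe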
rCAG binder – molecules binding r(CAG) RNA repeats. r(CAG) RNA repeat, TO-PRO-1 dye displacement fluorescence. inhibition, % at 3 µM. 370,000 tested, 1.3% active. AID 651821;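 active = inhibition above the plate cutoff, the mean of all test compounds on that plate plus 3 SD, cut at about 35% in these data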;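 also: higher means more dye released from RNA so lower well fluorescence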
ATG4B inhibitor – inhibitors of human ATG4B cysteine protease; ATG4B cleavage of LC3-PLA2, NBD-HPC fluorescence, 1 h; inhibition, % at 8.33 µM; 340,000 tested, 0.51% active; AID 504462; in the data active = inhibition above about 40%
MBD2 inh – blocks human MBD2 binding to methylated DNA; Q9UBB5; TR-FRET, MBD2 binding to methylated oligonucleotide; inhibition, % at 4.4 µM; 370,000 tested, 0.31% active; in the data active = inhibition above about 13%
Target sequence (Q9UBB5 whole entry, looked up): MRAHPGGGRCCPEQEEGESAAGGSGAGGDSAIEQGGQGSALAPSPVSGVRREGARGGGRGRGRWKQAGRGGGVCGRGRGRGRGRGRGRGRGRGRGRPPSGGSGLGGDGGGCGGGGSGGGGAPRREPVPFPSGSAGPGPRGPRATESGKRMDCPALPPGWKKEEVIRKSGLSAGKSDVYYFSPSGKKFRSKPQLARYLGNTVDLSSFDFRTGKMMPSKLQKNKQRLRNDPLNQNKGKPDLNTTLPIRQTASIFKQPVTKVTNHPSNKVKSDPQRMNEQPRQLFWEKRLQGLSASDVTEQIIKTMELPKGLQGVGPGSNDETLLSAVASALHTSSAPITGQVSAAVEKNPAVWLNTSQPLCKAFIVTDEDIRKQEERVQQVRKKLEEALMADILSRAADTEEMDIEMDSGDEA
LEDGF integ inh – blocks HIV-1 LEDGF/p75-dependent DNA integration | TR-FRET IN-LEDGF/p75 DNA integration, Eu/Cy5 | inhibition, % at 3.7 µM | 370,000 tested, 0.64% active | AID 743269;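 active = inhibition above the screen-wide mean plus 3 SD, cut at about 13% in these data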;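 also: signal is the Cy5 over europium emission ratio at 671 and 618 nm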
CSN inh – inhibitors of human CSN-mediated cullin deneddylation. Purified CSN, SCF-Nedd8-OG deneddylation, fluorescence polarization. inhibition, % at 12.5 µM. 360,000 tested, 0.38% active;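 active = pattern-corrected inhibition above about 35%, with an unprinted fluorescence ratio check between 0.5 and 1.5, limit read from the data, passing the limit was not always enough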
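Material: purified human Csn5 enzyme expressed in HEK293T cells / Medium: Tris buffer pH 7.5, NaCl, DTT, Tween-20, trehalose, ovalbumin / Compound dosing: 12.5 µM single point / Schedule: 90 min incubation of compound, enzyme and substrate at room temperature / Signal: fluorescence polarization of the substrate / Control set: no-enzyme wells high, enzyme-with-substrate wells low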
Each line names hits and unclear results; the compound was inactive in the other large screens; ! = not confirmed by another sample.

CCCC(=O)OC12CCCN(C1)/C(=C/c1cccc(Cl)c1)C2 (stereo unspecified)	none (no result: ATG4B inhibitor, CSN inh)
Cc1cccn2c(=O)c3cc(C(=O)NCCN4CCOCC4)n(C)c3nc12	none
Nc1ccc(S(=O)(=O)c2cc(O)c3ccccc3c2O)cc1	rCAG binder 57
CS(=O)(=O)N[C@@H]1C[C@@H]2O[C@H](CO)CC[C@@H]2O[C@@H]1CCc1ccc(/C=C/c2ccccc2)cc1	none (no result: ATG4B inhibitor, CSN inh)
COc1ccc(-c2cc(C(=O)OCC(=O)c3c(N)n(C)c(=O)n(C)c3=O)c3ccccc3n2)cc1	none
C[C@@H]1[C@@H](O)C[C@@]2(C[C@H](O)c3cc(Cl)ccc3O2)O[C@H]1c1ccccc1Cl	none (no result: ATG4B inhibitor, CSN inh)
CN(CC(=O)Nc1ccc(F)cc1)C(=O)c1cc(-c2ccco2)nc2ccccc12	CSN inh 53
COC(=O)[C@]12C[C@H](CC(=O)N3CCCC3)C(=O)N(Cc3ccc(Cl)cc3Cl)C1=C[C@H](C(C)C)O[C@@H]2C1CC1	none (no result: ATG4B inhibitor, CSN inh)
Cc1nc2ccc(S(=O)(=O)NCC(=O)NCc3ccccc3C)cc2s1	none (no result: ATG4B inhibitor, CSN inh)
O=C(CNc1cccc2ccccc12)N/N=C/C=C/c1ccco1	none
COc1ccc2c(c1)c(=O)oc1cc(OCC(=O)N3CCC(C)CC3)ccc12	none (no result: UHRF1 MBD2 ctr, rCAG binder, MBD2 inh, LEDGF integ inh)
Cc1cccc(CNc2ccc(S(=O)(=O)N3CCCCC3)cc2)c1	CSN inh 61.8
CCc1nnc(N/N=C/c2c(C)[nH]c3ccccc23)n1N	LEDGF integ inh 68.4
O=C(O)COc1ccc(Br)cc1C(c1c(C(=O)O)[nH]c2ccccc12)c1c(C(=O)O)[nH]c2ccccc12	none (no result: UHRF1 MBD2 ctr, rCAG binder, MBD2 inh, LEDGF integ inh)
CC(C)C[C@@H](CNCC(=O)[C@H](C)NC(=O)c1[nH]cnc1C(=O)N[C@@H](C)CN)NC(=O)c1nc[nH]c1C(=O)N[C@@H](C)C(=O)O	UHRF1 MBD2 ctr 22
COc1ccc(CSC(=N)N)cc1[N+](=O)[O-]	none
COc1ccc(/C=C(\NC(=O)c2ccccc2)C(=O)N2CCCCC2)cc1OC	UHRF1 MBD2 ctr 55.6
Cc1cc(C)n2nc(CC(=O)NCc3ccc(F)cc3)nc2n1	UHRF1 MBD2 ctr 99.1
Cc1cc(C(=O)NP(=O)(N2CCOCC2)N2CCOCC2)c(C)n1-c1ccc(Br)cc1	UHRF1 MBD2 ctr 21
C[C@@H]1COc2cc(N3CCCC3)ccc2S(=O)(=O)N1	UHRF1 MBD2 ctr 21.3 (no result: ATG4B inhibitor, CSN inh)
Nn1c(SCc2ccc([N+](=O)[O-])cc2)nnc1-c1n[nH]c2c1CCC2	none (no result: ATG4B inhibitor, CSN inh)
COc1ccc(/C=C/c2nc(-c3ccccc3O)n[nH]2)cc1	UHRF1 MBD2 ctr 66
Cn1cc(C2(c3c[nH]c4ccccc34)CCN(C(=O)OC(C)(C)C)CC2)c2ccccc21	none (no result: ATG4B inhibitor, CSN inh)
C/C(=N\Nc1ccc(C(F)(F)F)cn1)c1ccncc1	UHRF1 MBD2 ctr 22.1
CCCOc1ccc(C(=O)Nc2ccc(S(=O)(=O)Nc3cc(C)nc(C)n3)cc2)cc1	none
Cc1ccc[n+](-c2nc3ccccc3nc2C(=C=[N-])C#N)c1	CSN inh 62.7!
Cn1ccnc1C(=O)c1cc(SCC(=O)NCc2ccccc2)nc2ccccc12	UHRF1 MBD2 ctr 26
CC(C)C[C@@H]1COc2cccc(F)c2S(=O)(=O)N1C	none (no result: ATG4B inhibitor, CSN inh)
COc1ccc(N2CCCN(CC(=O)Nc3ccc(Cl)c(Cl)c3)CC2)cc1	none (no result: ATG4B inhibitor, CSN inh)
CC(=O)NN1C(=O)c2ccccc2NC1c1ccccc1F (stereo unspecified)	UHRF1 MBD2 ctr 63
CCOC(=O)c1c(NC(=O)CSc2ncnc3ccccc23)sc(C)c1C	none
CCSc1oc(-c2ccco2)nc1S(=O)(=O)c1ccc(C)cc1	none
COC(=O)[C@]12C[C@H](CC(=O)N3CCC(c4ccccc4)CC3)C(=O)N(Cc3ccco3)C1=C[C@H](C1CCCC1)O[C@@H]2C	none (no result: ATG4B inhibitor, CSN inh)
COc1cccc(C2CC(c3ccccc3)=NN2S(=O)(=O)c2ccc(C)cc2)c1OC (stereo unspecified)	CSN inh 76
CC(NC(=O)Nc1cccc([N+](=O)[O-])c1)(C(F)(F)F)C(F)(F)F	UHRF1 MBD2 ctr 73.2
COc1ccc(S(=O)(=O)Cc2ccc(C(=O)O)o2)cc1	none
N#CC(=C=[N-])c1nc2ccccc2nc1-[n+]1ccccc1	CSN inh 44.2
O=C(CSc1ccccn1)Nc1ccc(N2CCOCC2)cc1	UHRF1 MBD2 ctr 92.5
COCCCN(C(=O)c1cc(-c2ccco2)nc2ccccc12)c1c(N)n(Cc2ccccc2)c(=O)[nH]c1=O	UHRF1 MBD2 ctr 23, LEDGF integ inh 36
CC(=O)C1(C(=O)NC2CCCC2)CC(c2ccccn2)=NO1 (stereo unspecified)	none (no result: ATG4B inhibitor, CSN inh)
COc1ccc(/C=C/c2nc(-c3ccccc3O)n(-c3ccccc3)n2)cc1	none
CC(=O)NN1C(=O)c2ccccc2NC1c1ccoc1 (stereo unspecified)	none
O=C1c2cc(Cl)ccc2OC2(CCNCC2)C12CC(c1ccc(Cl)cc1)=NO2 (stereo unspecified)	CSN inh 68 (no result: UHRF1 MBD2 ctr, rCAG binder, MBD2 inh, LEDGF integ inh)
COc1ccc(Oc2c(Cl)cnn(-c3ccc(C(C)C)c(C)c3)c2=O)cc1	none (no result: rCAG binder, ATG4B inhibitor, CSN inh)
O=C(CCc1ccccc1)N1CCCC(Nc2ccc(F)cc2)C1 (stereo unspecified)	UHRF1 MBD2 ctr 23
CC[C@@H]1C=C(C(=O)O)[C@H](c2ccc(Cl)cc2)N1S(=O)(=O)c1ccc(C)cc1	none
Cc1nc(NC(=O)c2ccccc2)sc1-c1csc(NCCc2ccccc2)n1	CSN inh 40.2
Cc1cc(C(F)(F)F)n(-c2nc(C(=O)NNS(=O)(=O)c3ccccc3)cs2)n1	none
C[C@@H]1CN([C@@H](C)CO)C(=O)CCCn2cc(nn2)CO[C@H]1CN(C)C(=O)NC1CCCCC1	UHRF1 MBD2 ctr 20.7 (no result: ATG4B inhibitor, CSN inh)
Cn1cccc1/C=C1\SC(=S)N(NC(=O)c2ccccc2Cl)C1=O	CSN inh 44
O=C(c1coc2ccc(O)cc12)C1CC1	UHRF1 MBD2 ctr 21
CC(C)C[C@@H](CNCC(=O)[C@H](Cc1ccccc1)NC(=O)c1[nH]cnc1C(=O)N[C@@H](C)CN)NC(=O)c1nc[nH]c1C(=O)N[C@@H](C)C(=O)O	UHRF1 MBD2 ctr 23 (no result: ATG4B inhibitor)
COc1cc(NC(=O)C2CCCN(S(=O)(=O)c3ccc(Cl)s3)C2)cc(OC)c1 (stereo unspecified)	none (no result: ATG4B inhibitor, CSN inh)
O=C(/C=C/c1cccc(Br)c1)N1CCN(c2cccc(C(F)(F)F)c2)CC1	UHRF1 MBD2 ctr 24
O=C(CN1CCCCC1)Nc1c2c(nc3ccccc13)N(c1ccccc1)CC2	LEDGF integ inh 14.3
O=C(Nc1ccc(F)cc1)OCc1cn(Cc2cccc(Cl)c2)nn1	none (no result: ATG4B inhibitor, CSN inh)
COc1ccc(CCN(C(=O)C(F)(F)F)C(C(=O)NC2CCCCC2)c2ccc(C)s2)cc1OC (stereo unspecified)	UHRF1 MBD2 ctr 28.6
Cc1cccc(OCCOC(=O)c2ccc(F)c(S(=O)(=O)N3CCOCC3)c2)c1	UHRF1 MBD2 ctr 41
O=C(c1cccc([N+](=O)[O-])c1)c1ccc2[nH]c(=O)[nH]c2c1	CSN inh 97.1
CN(C(=O)c1ccc(Cl)cc1)C1CCS(=O)(=O)C1 (stereo unspecified)	none
